Consider 77 molecules from ChEMBL document CHEMBL1671701, “Discovery of potent small-molecule inhibitors of multidrug-resistant Plasmodium falciparum using a novel miniaturized high-throughput luciferase-based assay” (Antimicrob Agents Chemother, 2010).

Molecules are shown by their SMILES. Structures can show the parent of a compound that is named as a salt.

For the first test, the system named is Plasmodium falciparum. Kind of test: Antiplasmodial activity against multidrug-resistant Plasmodium falciparum TM90C2B by SYBR Green 1-based fluorescence assay. In kind it is functional, organism-based.
Conditions: not given
In outline:
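Resistant TM90C2B parasites are treated over a dose range and growth is read as SYBR green I fluorescence. IC50 comes from a fit of the log dose-response relationship, as the mean of at least three separate experiments.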
As a reminder, the IC50 is the concentration that inhibits the measured activity by half. Read a high IC50 as a need for much substance. `CC(=O)N(C1=C(N2CCOCC2)C(=O)c2ccccc2C1=O)c1cccc(Cl)c1` displayed a concentration for half-maximal inhibition (IC50) of 510 nM. The same measure, in the same setting: the value for `CC(=O)N(C1=C(N(C)C)C(=O)c2ccccc2C1=O)c1cccc(Br)c1` was 94 nM.

Another test relates to Plasmodium falciparum. Kind of test: Antiplasmodial activity against Plasmodium falciparum 3D7 by SYBR Green 1-based fluorescence assay. The test is classed as functional, organism-based.
Conditions: not given
The molecule `CC(=O)N(C1=C(N2CCOCC2)C(=O)c2ccccc2C1=O)c1cccc(Cl)c1` showed a half-inhibitory concentration (IC50) of 1800 nM. In the case of `CC(=O)N(C1=C(N(C)C)C(=O)c2ccccc2C1=O)c1cccc(Br)c1`, the half-inhibitory concentration (IC50) is 130 nM.

The next test has as its system Plasmodium falciparum. Kind of test: Antiplasmodial activity against Plasmodium falciparum 3D7 infected in RBCs by firefly luciferase reporter gene assay. In kind it is functional, organism-based.
Conditions: not given
Summed up:
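Sorbitol-synchronised 3D7 expressing firefly luciferase from the HRPII promoter, at 1% late-ring parasitemia and 3% hematocrit in RPMI/albumax II medium. Sixteen 2-fold dilutions from 17 μM to 0.5 nM, 48 h at 37°C under 5% O2/5% CO2/N2. Bright-Glo luminescence is normalised to untreated infected and uninfected-RBC wells. IC50 by four-parameter logistic fit.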
(A reporter such as luciferase makes a cellular process visible.)
Take `CCNC(=O)N1CCN(CCCC(c2ccc(F)cc2)c2ccc(F)cc2)CC1` [AMPEROZIDE HYDROCHLORIDE]: half-maximal inhibition (IC50) required 35 nM.

Molecule `CCNC(=O)N1CCN(CCCC(c2ccc(F)cc2)c2ccc(F)cc2)CC1` [AMPEROZIDE DIHYDROCHLORIDE] had a half-inhibitory concentration (IC50) of 443 nM.

Staying with this test, now noted: Plasmodium falciparum, 3D7.
In the case of `CCCN(CC1CC1)c1cc(Br)cc(Br)c1O`, the IC50 turned out to be 710 nM. `Oc1c(Br)cccc1N1CCCCCCC1` gave an IC50 of 430 nM.

As for `N=C(N)c1ccc(OCCCCCOc2ccc(C(=N)N)cc2)cc1`, the IC50 amounted to 42 nM. The same measure, in the same setting: the value for `Clc1ccc(C(OCCN2CCCCC2)c2ccccc2)cc1` (stereo unspecified) [CLOPERASTINE HYDROCLORIDE] was 4880 nM; that for `CCCN(CC1CC1)c1cc(OC)cc(Br)c1O` was 290 nM. The same measure, in the same setting: the value for `COc1ccc(O)c(N2CCCCC2)c1` was 790 nM; that for `CC(=O)N(C1=C(N2CCCCC2)C(=O)c2ccccc2C1=O)c1cccc(Cl)c1` was 4300 nM. Still for that read-out and setting: the value for `C=C[C@H]1CN2CC[C@H]1C[C@@H]2[C@@H](O)c1ccnc2ccc(OC)cc12` [QUINIDINE SULFATE] was 56 nM; that for `Cc1ccnc(NS(=O)(=O)c2ccc(N)cc2)n1` [SULFAMERAZINE] was 6 nM. With `CCCc1nc2c(C)cc(-c3nc4ccccc4n3C)cc2n1Cc1ccc(-c2ccccc2C(=O)O)cc1` [TELMISARTAN], 1610 nM corresponded to half-maximal inhibition (IC50). The same measure, in the same setting: the value for `CC[C@]1(O)C[C@H]2CN(CCc3c([nH]c4ccccc34)[C@@](C(=O)OC)(c3cc4c(cc3OC)N(C=O)[C@H]3[C@@](O)(C(=O)OC)[C@H](OC(C)=O)[C@]5(CC)C=CCN6CC[C@]43[C@@H]65)C2)C1` [VINCRISTINE] was 1 nM; that for `C[C@@H]1C[C@H]2[C@@H]3CCC4=CC(=O)C=C[C@]4(C)[C@@]3(Cl)[C@@H](O)C[C@]2(C)[C@@]1(OC(=O)c1ccco1)C(=O)CCl` [MOMETASONE FUROATE] was 1510 nM; that for `COc1ccc(CNC2CCN(Cc3ccccc3)CC2)cc1` was 1300 nM. `Oc1c(Cl)cccc1N1CCCCCCC1` gave a 50% inhibitory concentration (IC50) of 180 nM. The molecule `CNC(=C[N+](=O)[O-])NCCSCc1csc(CN(C)C)n1` [NIZATIDINE] displayed an IC50 of over 22800 nM.

`CN(Cc1ccccc1)c1cc(Br)cc(Br)c1O` had an IC50 of 680 nM. Same read-out and setting: the value for `CN(C)c1nc(N)c(C(=O)NC(=N)N)nc1Cl` [5-(N,N-DIMETHYL)AMILORIDE HYDROCHLORIDE] was 1100 nM; that for `c1cc(CN2CCCCC2)cc(OCCCNc2nc3ccccc3s2)c1` [ZOLANTIDINE DIMALATE] was over 22800 nM; that for `CCCCN(Cc1ccccc1)c1ccccc1O` was 420 nM. With `Cc1ccc(CS(=O)(=O)N2CCN(CCCC(c3ccc(F)cc3)c3ccc(F)cc3)CC2)cc1`, the IC50 worked out at 800 nM.

With `CCN(c1nc(N)c(C(=O)NC(=N)N)nc1Cl)C(C)C` [5-(N-ETHYL-N-ISOPROPYL)AMILORIDE], the IC50 came out at 825 nM. Still for that read-out and setting: the value for `NC(=O)CCCCn1ccc(/N=C(\N)NCC(F)(F)F)n1` was 18000 nM; that for `CN/C(=N\CCSCc1nc[nH]c1C)NC#N` [CIMETIDINE] was over 22800 nM. The same measure, in the same setting: the value for `N/C(=N\C(=O)c1nc(Cl)c(N)nc1N)NCc1ccc(Cl)c(Cl)c1` [3',4' DICHLOROBENZAMIL] was 143 nM; that for `CC(=O)N(C1=C(N2CCOCC2)C(=O)c2ccccc2C1=O)c1cccc(Cl)c1` was 790 nM. The same measure, in the same setting: the value for `C=C[C@H]1CN2CC[C@H]1C[C@@H]2[C@@H](O)c1ccnc2ccccc12` [CINCHONINE] was 5 nM.

On to `O=c1ccc2ccccc2[nH]1` [OXYQUINOLINE HEMISULFATE], for which half-maximal inhibition (IC50) was put at 1140 nM. In turn, `CNC(=C[N+](=O)[O-])NCCSCc1ccc(CN(C)C)o1` [RANITIDINE HYDROCHLORIDE] showed a half-maximal inhibitory concentration (IC50) of over 22800 nM. On the same count and under the same terms, the value for `CCN(CC)CCCC(c1ccc(F)cc1)c1ccc(F)cc1` was 5700 nM.

`CCCCCC[C@H]1C(=O)O[C@H](C)[C@H](NC(=O)c2cccc(NC=O)c2O)C(=O)O[C@@H](C)[C@@H]1OC(=O)CC(C)C` [ANTIMYCIN A] returned an IC50 of 2190 nM.

`C[C@H]1[C@H](OC(=O)CCC(=O)O)O[C@@H]2O[C@@]3(C)CC[C@H]4[C@H](C)CC[C@@H]1[C@@]24OO3` [ARTESUNATE]: the IC50 came to 3.3 nM. On the same count and under the same terms, the value for `O=S(=O)(c1ccccc1)N1CCN(CCCC(c2ccc(F)cc2)c2ccc(F)cc2)CC1` was 3000 nM. The same measure, in the same setting: the value for `Oc1c(Cl)cccc1C1=NN=C(c2ccc(F)cc2)C1` was 1500 nM; that for `CCCN1CCC(NCC(c2ccccc2)c2ccccc2)CC1` was 490 nM.

With `CCCCN(C)c1cc(Br)cc(Br)c1O`, half-maximal inhibition (IC50) required 270 nM. Same read-out and setting: the value for `Fc1ccc(C(CCCN2CCOCC2)c2ccc(F)cc2)cc1` was 18000 nM; that for `C=C[C@H]1CN2CC[C@H]1C[C@H]2[C@H](O)c1ccnc2ccc(OC)cc12` [QUININE SULFATE] was 280 nM. On the same count and under the same terms, the value for `C=CC[N+](C)(C)c1ccc(CCC(=O)CCc2ccc([N+](C)(C)CC=C)cc2)cc1` was 107 nM; that for `CCCCOc1ccc(CC(=O)NO)cc1` [BUFEXAMAC] was 2770 nM. Regarding `Clc1cccc(CNC2CCN(Cc3ccccc3)CC2)c1`, the half-maximal inhibitory concentration (IC50) was 1100 nM. The molecule `NC(N)=Nc1nc(CSCC/C(N)=N/S(N)(=O)=O)cs1` [FAMOTIDINE] came in with an IC50 of over 22800 nM. The same measure, in the same setting: the value for `CC(=O)N(C1=C(N(C)C)C(=O)c2ccccc2C1=O)c1cccc(Br)c1` was 32 nM; that for `Oc1c(Cl)cccc1C1=NN=C(c2ccc(Cl)cc2)C1` was 15000 nM; that for `O[Si](CCCN1CCCCC1)(c1ccc(F)cc1)C1CCCCC1` (stereo unspecified) was 4 nM. The same measure, in the same setting: the value for `CC(C)CN(C)c1nc(N)c(C(=O)N=C(N)N)nc1Cl` [5-(N-METHYL-N-ISOBUTYL)AMILORIDE] was 549 nM. Same read-out and setting: the value for `CC[C@]1(O)C[C@@H]2CN(CCc3c([nH]c4ccccc34)[C@@](C(=O)OC)(c3cc4c(cc3OC)N(C)[C@H]3[C@@](O)(C(=O)OC)[C@H](OC(C)=O)[C@]5(CC)C=CCN6CC[C@]43[C@@H]65)C2)C1` [VINBLASTINE] was 2 nM; that for `CC(=O)N(C1=C(N2CCCCC2)C(=O)c2ccccc2C1=O)C1CCCCC1` was 5400 nM; that for `N/C(=N\C(=O)c1nc(Cl)c(N)nc1N)NCc1ccccc1` [BENZAMIL HYDROCHLORIDE] was 217 nM. Molecule `Fc1ccc(C(CCCN2CCNCC2)c2ccc(F)cc2)cc1` gave an IC50 of 4500 nM. `NCCc1c[nH]cn1` [HISTAMINE]: inhibition was half-maximal at 660 nM (IC50). `COc1ccc(CCN2CCC(Nc3nc4ccccc4n3Cc3ccc(F)cc3)CC2)cc1` [ASTEMIZOLE]: 254 nM corresponded to half-maximal inhibition (IC50). On the same count and under the same terms, the value for `CCCN(CC1CC1)c1cc(Cl)cc(Cl)c1O` was 330 nM; that for `N#CN/C(=N\CCNC(=O)c1ccc(N)cc1)NCCCOc1cccc(CN2CCCCC2)c1` [AMINOPOTENTIDINE] was 14700 nM; that for `O=C(Nc1ccccc1)N1CCN(CCCC(c2ccc(F)cc2)c2ccc(F)cc2)CC1` was 7300 nM.

The molecule `CCN(CC)CCCC(C)Nc1c2ccc(Cl)cc2nc2ccc(OC)cc12` (stereo unspecified) [QUINACRINE DIHYDROCHLORIDE] registered a concentration for half-maximal inhibition (IC50) of 1 nM. The same measure, in the same setting: the value for `Cc1cccc(C2=NN=C(c3ccc(Br)cc3)C2)c1O` was 4700 nM; that for `CN1CCN(CCCC(c2ccc(F)cc2)c2ccc(F)cc2)CC1` was 12000 nM; that for `C/N=C(/NC#N)NCCSCc1csc(NC(=N)N)n1` [TIOTIDINE] was over 22800 nM. Still for that read-out and setting: the value for `Fc1ccc(C(CCCN2CCCCC2)c2ccc(F)cc2)cc1` was 6000 nM; that for `CC[C@H]1CN2CCc3cc(OC)c(OC)cc3[C@@H]2C[C@@H]1C[C@H]1NCCc2cc(OC)c(OC)cc21` [EMETINE DIHYDROCHLORIDE HYDRATE] was 1 nM; that for `CN1CCc2cccc3c2[C@H]1Cc1ccc(O)c(O)c1-3` [APOMORPHINE HYDROCHLORIDE] was 373 nM.

In turn, `c1ccc(CCN2CCC(NC3CCCCC3)CC2)cc1` showed a concentration for half-maximal inhibition (IC50) of 890 nM. On the same count and under the same terms, the value for `CCCN(CCC)[C@H]1CCc2c(F)ccc(O)c2C1` was 5 nM. Same read-out and setting: the value for `CCN(CC)CCNc1ccc(CO)c2sc3ccccc3c(=O)c12` [HYCANTHONE] was 3020 nM.

`N#Cc1ccc2c(c1)N(CCCN1CCC(O)CC1)c1ccccc1S2` [PERICIAZINE] displayed an IC50 of 6560 nM. `CC(C)C[C@@H]1NC(=O)[C@H](CCCN)NC(=O)[C@H](C(C)C)NC(=O)[C@H](Cc2ccc(O)cc2)N[C@@H](CCC(=O)O)C(=O)N[C@@H](CC(N)=O)C(=O)[C@@H](Cc2ccccc2)NC(=O)[C@H](Cc2ccccc2)NC(=O)[C@@H]2CCCN2C(=O)[C@@H](Cc2ccccc2)NC1=O` [TYROTHRICIN]: the midpoint of inhibition, the IC50, lay at 0.05 nM. Still for that read-out and setting: the value for `CCCN1CCC(NC(c2ccccc2)c2ccc(Cl)cc2)CC1` (stereo unspecified) was 1100 nM; that for `CCC(=O)O[C@]1(C(=O)CCl)[C@@H](C)C[C@H]2[C@@H]3CCC4=CC(=O)C=C[C@]4(C)[C@@]3(F)[C@@H](O)C[C@@]21C` [CLOBETASOL PROPIONATE] was 797 nM; that for `CC1CCCN(c2cc(Cl)cc(Cl)c2O)C1` (stereo unspecified) was 110 nM. The same measure, in the same setting: the value for `Fc1ccc(C(CCCN2CCCC2)c2ccc(F)cc2)cc1` was 12000 nM. On the same count and under the same terms, the value for `Oc1ccccc1N1CCCC2CCCCC21` (stereo unspecified) was 410 nM; that for `CN(CCc1ccccc1)c1cc(Br)cc(Br)c1O` was 36 nM.

In the case of `O=C1CCN(CCCC(c2ccc(F)cc2)c2ccc(F)cc2)CC1`, the midpoint of inhibition, the IC50, lay at 5400 nM.

Regarding `Clc1ccc(CNC2CCN(Cc3ccccc3)CC2)cc1`, half-maximal inhibition (IC50) was put at 250 nM.

`CC1CCCN(c2cccc(Br)c2O)C1` (stereo unspecified) came in with an IC50 of 130 nM.
